Results published in ChEMBL document CHEMBL1143597, “Thrombospondin-1 mimetic peptide inhibitors of angiogenesis and tumor growth: design, synthesis, and optimization of pharmacokinetics and biological activities” (J Med Chem, 2005).
Where a SMILES comes first, the peptide text is derived from it. [ ]: non-standard residue; d: D form. d(aIle) = CC[C@H](C)[C@@H](N)C(=O)O; Nva = CCC[C@H](N)C(=O)O; Sar = CNCC(=O)O

Experiments:
[1] = In vitro inhibitory concentration against HMVE cell migration was determined; format: functional, cell-based; conditions: Homo sapiens
Procedure, shortened: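 Primary HMVEC grown to 80-90% confluency, starved 18 h in EBM with 5% FCS, labelled with calcein AM 30 min at room temperature. Cells with or without compound (in D5W) are placed above a filter with VEGF (10 ng) below, then held 4 h at 37 °C, 5% CO2. Unmigrated cells are wiped off and fluorescence is read (485/530). % inhibition is taken versus the VEGF positive control.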

[2] = In vitro inhibitory concentration against HMVEC endothelial tube formation was determined; […]; format: functional, Homo sapiens
[3] = In vitro inhibitory concentration against HMVEC endothelial tube formation was determined; 0.25 - 0.10 nM; format: functional, Homo sapiens
[4] = In vitro inhibitory concentration against HMVEC endothelial tube formation was determined; format: functional, Homo sapiens
[5] = In vitro inhibitory concentration against HMVEC endothelial tube formation was determined; 200 - 100 nM; format: functional, Homo sapiens
[6] = Inhibitory concentration against TSP-1 binding towards HMVEC cell line migration; format: functional, cell-based; conditions: Homo sapiens
[7] = In vitro inhibitory concentration against HMVEC endothelial tube formation was determined; 50 - 25 nM; format: functional, Homo sapiens

Structure (SMILES)	IC50 [1] [nM]	also measured
CCC[C@H](NC(=O)[C@@H](NC(=O)[C@H](NC(=O)[C@@H](NC(=O)CNC(C)=O)C(C)C)[C@H](C)CC)[C@@H](C)O)C(=O)N[C@H](C(=O)N[C@@H](CCCN=C(N)N)C(=O)N1CCC[C@H]1C(=O)NCC)[C@@H](C)CC	0.07	–
CCC[C@H](NC(=O)[C@@H](NC(=O)[C@H](NC(=O)[C@@H](NC(=O)CNC(=O)CN(C)C(=O)CCC(=O)O)C(C)C)[C@H](C)CC)[C@@H](C)O)C(=O)N[C@H](C(=O)N[C@@H](CCCN=C(N)N)C(=O)N1CCC[C@H]1C(=O)NCC)[C@@H](C)CC	0.26	IC50 [2]: 10 nM
CCC[C@@H](C(=O)N[C@H](C(=O)N[C@@H](CCCN=C(N)N)C(=O)N1CCC[C@H]1C(=O)NC(C)C)[C@@H](C)CC)N(C)C(=O)[C@@H](NC(=O)[C@H](NC(=O)[C@@H](NC(=O)CNC(=O)CN(C)C(=O)CCC(=O)O)C(C)C)[C@H](C)CC)[C@@H](C)O	0.06	IC50 [3]: 0.25 nM
CCC[C@@H](C(=O)N[C@H](C(=O)N[C@@H](CCCN=C(N)N)C(=O)N1CCC[C@H]1C(=O)NCC)[C@@H](C)CC)N(C)C(=O)[C@@H](NC(=O)[C@H](NC(=O)[C@@H](NC(=O)CNC(=O)CN(C)C(=O)CCC(=O)O)C(C)C)[C@H](C)CC)[C@@H](C)O	0.45	IC50 [2]: 10 nM
CCC[C@H](NC(=O)[C@@H](NC(=O)[C@H](NC(=O)[C@@H](NC(=O)CNC(=O)CN(C)C(C)=O)C(C)C)[C@H](C)CC)[C@@H](C)O)C(=O)N[C@H](C(=O)N[C@@H](CCCN=C(N)N)C(=O)N1CCC[C@H]1C(=O)NC(C)C)[C@@H](C)CC	29	IC50 [4]: > 1000 nM
CCC[C@H](NC(=O)[C@@H](NC(=O)[C@H](NC(=O)[C@@H](NC(=O)CNC(C)=O)C(C)C)[C@H](C)CC)[C@@H](C)O)C(=O)N[C@H](C(=O)N[C@@H](CCCN=C(N)N)C(=O)NCC)[C@@H](C)CC	4.22	–
CCC[C@H](NC(=O)[C@@H](NC(=O)[C@H](NC(=O)[C@@H](NC(=O)CNC(=O)CN(C)C(C)=O)C(C)C)[C@H](C)CC)[C@@H](C)O)C(=O)N[C@H](C(=O)N[C@@H](CCCN=C(N)N)C(=O)N1CCC[C@H]1C(=O)NCC)[C@@H](C)CC [ABT 510] (Ac-[Sar]GV[dI]T[Nva]IRP-NHEt)	–	IC50 [5]: 200 nM; IC50 [6]: 0.03 nM
CCC[C@@H](C(=O)N[C@H](C(=O)N[C@@H](CCCN=C(N)N)C(=O)N1CCC[C@H]1C(=O)NCC)[C@@H](C)CC)N(C)C(=O)[C@@H](NC(=O)[C@H](NC(=O)[C@@H](NC(=O)CNC(=O)CN(C)C(C)=O)C(C)C)[C@H](C)CC)[C@@H](C)O	0.54	IC50 [7]: 50 nM
CCNC(=O)[C@H](CCCN=C(N)N)NC(=O)[C@@H](NC(=O)[C@H](CCCN=C(N)N)NC(=O)[C@@H](NC(=O)[C@H](NC(=O)[C@@H](NC(=O)CNC(C)=O)C(C)C)[C@H](C)CC)[C@@H](C)O)[C@@H](C)CC	> 100	–
CCC[C@H](NC(=O)[C@@H](NC(=O)[C@H](CCCN=C(N)N)NC(=O)[C@@H](NC(=O)[C@H](NC(=O)[C@@H](NC(=O)CNC(C)=O)C(C)C)[C@H](C)CC)[C@@H](C)O)[C@@H](C)CC)C(=O)NCC	1.45	–
CCC[C@H](NC(=O)[C@@H](NC(=O)[C@H](NC(=O)[C@@H](NC(=O)CNC(=O)CN(C)C(C)=O)C(C)C)[C@@H](C)CC)[C@@H](C)O)C(=O)N[C@H](C(=O)N[C@@H](CCCNC(=N)N)C(=O)N1CCC[C@H]1C(=O)NCC)[C@@H](C)CC [ABT-510] (Ac-[Sar]GV[d(aIle)]T[Nva]IRP-NHEt)	–	IC50 [2]: 10 nM; IC50 [6]: 0.89 nM
